AHR activator – human AHR activation; P35869; AHR-responsive luciferase reporter cells, luminescence; activation, % at 5 µM; actives 2.5% (n = 320,000); AID 2796; in the data active = activation above about 47%
GAA850 FXN act – increases GAA850 frataxin promoter reporter activity; activation, % at 6 µM; HEK293 lucGAA850 FXN promoter luciferase reporter, 24 h; percent of 10 µM SAHA response; AID 540364; actives 0.56% (n = 360,000);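 active = activation above the average of all compounds screened plus 3 SD, cutoff fixed separately per campaign, cut at about 7.5% in these data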
ABCB6 inh MLPCN – human ABCB6 transporter inhibition; Q9NP58; K562-ABCB6 porphyrin accumulation, flow cytometry, 1 h; stronger effect = lower value; fluorescence ratio to DMSO, % at 10 µM; actives 0.19% (n = 360,000); AID 602162;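 active = fluorescence ratio to DMSO below 75%, the collection mean minus 3 SD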;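 note: signal is porphyrin accumulated inside mitochondria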
Target sequence (Q9NP58 whole entry, looked up): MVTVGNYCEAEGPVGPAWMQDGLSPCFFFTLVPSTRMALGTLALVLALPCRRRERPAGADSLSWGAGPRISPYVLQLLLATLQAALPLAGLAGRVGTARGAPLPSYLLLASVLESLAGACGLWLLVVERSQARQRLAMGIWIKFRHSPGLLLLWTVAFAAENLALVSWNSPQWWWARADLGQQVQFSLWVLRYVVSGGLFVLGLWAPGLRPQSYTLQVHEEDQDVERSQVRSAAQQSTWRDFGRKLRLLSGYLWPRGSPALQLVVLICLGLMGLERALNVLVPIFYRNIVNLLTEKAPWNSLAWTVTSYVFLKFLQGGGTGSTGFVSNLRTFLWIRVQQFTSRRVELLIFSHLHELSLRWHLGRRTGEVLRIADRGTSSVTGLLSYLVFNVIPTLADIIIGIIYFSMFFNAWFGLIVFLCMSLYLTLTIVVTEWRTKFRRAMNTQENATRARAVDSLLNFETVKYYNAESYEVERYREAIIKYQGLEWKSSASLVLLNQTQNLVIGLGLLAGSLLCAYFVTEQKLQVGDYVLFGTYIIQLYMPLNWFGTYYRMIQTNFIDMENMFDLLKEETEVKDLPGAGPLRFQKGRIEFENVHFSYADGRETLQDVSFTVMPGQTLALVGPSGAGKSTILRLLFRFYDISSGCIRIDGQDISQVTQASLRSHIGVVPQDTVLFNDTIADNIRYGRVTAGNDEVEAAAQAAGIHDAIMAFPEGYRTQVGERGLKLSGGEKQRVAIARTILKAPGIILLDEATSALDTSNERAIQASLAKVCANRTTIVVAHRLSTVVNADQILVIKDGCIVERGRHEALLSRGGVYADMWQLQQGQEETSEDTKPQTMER
STAT3 act – STAT3 signaling activation; U3A cells, IL-6 STAT3-luciferase reporter, luminescence; 100% = signal with IL-6 EC80 alone; activation (% of control), % at 5.6 µM; actives 0.91% (n = 190,000); AID 871;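 active = activation above the screen-wide mean of compound activation plus 3 SD, cut at about 130% in these data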
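System – human U3A cells carrying STAT3-luciferase construct · Probe or stimulus – Interleukin-6, 33 ng/mL · Schedule – compound 1 h, then IL-6 6 h at 37 °C · Signal – luminescence from STAT3-driven luciferase reporter · Evaluation – percent of IL-6-only median luminescence · Benchmarks – IL-6-only high control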
Large screens that a line does not name were inactive. The list is not random: actives were taken first. Their share in the collection is about 3.3%.

O=c1[nH]c(-c2cccnc2)nc2sc(-c3ccccc3)cc12	AHR activator 75
CCCS(=O)(=O)NC(=O)C1(C)CCN(C(=O)c2ccccc2F)C1 (stereo not drawn)	none (no result: AHR activator, STAT3 act)
Cn1c(-c2ccc([N+](=O)[O-])cc2)nc2ccccc21	none
Cc1ccc(/C=N/Nc2nc(Cl)c(Cl)cc2Cl)s1	AHR activator 54.2
COc1ccc(S(=O)(=O)N2CCCCC2)cc1NC(=O)c1ccc(CS(C)(=O)=O)cc1	none (no result: STAT3 act)
CN(C)C(=O)CN(c1ccc(F)c(Cl)c1)S(C)(=O)=O	STAT3 act 135
Cc1cccc(/C(N)=N/OC(=O)c2cccs2)c1	none
COCc1cc(C)nc(Nc2ccccc2OC)c1C#N	AHR activator 52.2 (no result: STAT3 act)
COc1ccccc1NC(=O)CC(=O)Nc1ccccc1OC	AHR activator 68.7 (no result: STAT3 act)
O=C1C(Nc2ccccc2)=C/C(=N/S(=O)(=O)c2cccs2)c2ccccc21	STAT3 act 136
C=CCn1c(O)c(C2=c3ccccc3=NC2=O)s/c1=N/c1nccs1	AHR activator 59.2
CC(=O)c1sc(Nc2nc3ccc(F)cc3s2)nc1C	AHR activator 65.4
COc1cccc(CN2CC(C(=O)NCc3ccc(Cl)s3)CCC2=O)c1 (stereo not drawn)	none (no result: AHR activator, STAT3 act)
O=C(NCCc1ccccc1)Nc1ccc2c(c1)OCO2	AHR activator 70.6
OC(c1ccc(F)c(F)c1)c1nc(-c2cccs2)cs1 (stereo not drawn)	none (no result: AHR activator, STAT3 act)
COc1ccccc1N=NC1C(=O)N(C(N)=S)N=C1C (stereo not drawn)	AHR activator 64 (no result: STAT3 act)
Cc1cnc(C(=O)OCC(=O)Nc2cc(-c3cc(C)c(C)cc3C)nn2-c2ccccc2)cn1	AHR activator 60 (no result: STAT3 act)
O=C(NNc1nc(=O)c2cccnc2s1)c1ccccc1O	AHR activator 49
CCNc1c(NC(=O)COc2ccc(Cl)cc2)c(=O)oc2ccccc12	none (no result: STAT3 act)
Cc1ccc(-c2nc(C#N)c(NCCc3ccccn3)o2)cc1	AHR activator 72.9
COc1cc(/C=N/NC(=O)Cc2cccs2)c([N+](=O)[O-])cc1OC	AHR activator 49.2
COc1ccccc1N(CC(=O)NCCN1CCOCC1)S(=O)(=O)c1ccc(C)cc1	none (no result: STAT3 act)
COc1ccc(-c2oc3ccc(-c4ccc5c(c4)OCO5)cc3c2C#CC2(O)CCCCC2)cc1	none (no result: STAT3 act)
COc1cc(SC)ccc1C(=O)Nc1ccccc1C#N	STAT3 act 133
CC1NC(=O)c2ccccc2-n2c1nc1ccc(F)cc1c2=O (stereo not drawn)	none (no result: AHR activator, STAT3 act)
COC(=O)[C@@]12CCCN1[C@H](c1ccc(-c3ccc(OC)cc3)cc1)[C@@H]1C(=O)N(C)C(=O)[C@@H]12	none (no result: STAT3 act)
O=C1Nc2ccccc2/C1=C/C(=O)c1cccs1	AHR activator 118, STAT3 act 134
Cc1ccc(NC(=O)Nc2ccc3c(c2)OCO3)c(Br)c1	none (no result: STAT3 act)
Nc1n[nH]c2cccc(Cl)c12	none (no result: STAT3 act)
O=C(CCc1nnc(Cc2c[nH]c3ccccc23)o1)NC(C1CC1)C1CC1	none
CCn1cc(Br)c(C(=O)Nc2sc3c(c2C(N)=O)CCCC3)n1	AHR activator 57 (no result: STAT3 act)
COc1ccc(-c2nc3ccc(C)cn3c2NCc2ccc3c(c2)OCO3)cc1	AHR activator 69
CCCCN1C(N)=NC[C@@H]1CCCCN	none (no result: STAT3 act)
Cc1nnc(-c2cnn(C)c2N)n1CCCN(C)C	none
Cc1cccc(-c2nc(Nc3cccc(O)c3)c3ccccc3n2)c1	AHR activator 68 (no result: STAT3 act)
COc1ccc(OC)c(S(=O)(=O)N2CCN(C(=O)c3cc(C4CC4)nn3-c3ccccc3)CC2)c1	none (no result: STAT3 act)
COc1cc(NC(=O)C/C(C)=N/NC(=O)c2cccc(O)c2)c(OC)cc1Cl	AHR activator 82
CCOC(=O)C1=CCN(S(=O)(=O)c2ccccc2F)C1c1ccc(Cl)cc1 (stereo not drawn)	none (no result: AHR activator, GAA850 FXN act, STAT3 act)
COc1cccc(CN(C)C(=O)C2CCCN(C(=O)c3ccc(Cl)cc3)C2)c1 (stereo not drawn)	none (no result: AHR activator, STAT3 act)
CC1CCCCC1NC(=O)CCCn1c(=S)[nH]c2ccsc2c1=O (stereo not drawn)	none (no result: STAT3 act)
CC(C)C(c1nnnn1C1CCCC1)N1CCN(C(=O)c2ccco2)CC1 (stereo not drawn)	none
O=C(O)c1cccc(NC(=O)c2cn(-c3ccccc3)nc2-c2cc3ccccc3o2)c1	none
Clc1cccc(Cl)c1CSc1cc2c(nn1)-c1ccccc1CC2	none
CCCSc1nnc2n(C)c(=O)c3c4c(sc3n12)CCC4	AHR activator 77.6
CCC(=O)Nc1cccc(-c2cn3ccsc3n2)c1	AHR activator 54
COc1ccc(Oc2cn[nH]c2-c2ccc(OCC(=O)NN)cc2O)cc1	AHR activator 58 (no result: STAT3 act)
Cc1cc(C(=O)N2CCCC(C)(C(=O)NS(=O)(=O)C3CC3)C2)nn1C(C)(C)C (stereo not drawn)	none (no result: AHR activator, STAT3 act)
Oc1cccc(C=NN=C2c3ccccc3-c3ccccc32)c1	none (no result: AHR activator, STAT3 act)
COc1cc(OC)nc(/N=C/NO)n1	none (no result: STAT3 act)
COc1ccccc1CNC(=O)c1ccc2c(c1)OCO2	none (no result: STAT3 act)
O=C(Nc1ccc(Cl)c([N+](=O)[O-])c1)c1ccncc1	none
O=C(NC1CCCCC1)C1CCCN(S(=O)(=O)c2cccc3cccnc23)C1 (stereo not drawn)	none (no result: STAT3 act)
COc1ccc(C2Nc3cc(OC)ccc3-n3cccc32)cc1 (stereo not drawn)	AHR activator 60.3 (no result: STAT3 act)
O=C1NC(c2cccs2)Nc2ccccc21 (stereo not drawn)	AHR activator 51.9
O=C(c1cnn(C(=O)COc2ccc(Cl)cc2)c1)c1ccccc1O	none
CCN(CC)c1ccc(/C=N/NC(=O)Nc2nonc2N)cc1	AHR activator 67
CCc1ccc(S(=O)(=O)/N=C2\C=C(Nc3ccc(C(=O)O)cc3)C(=O)c3ccccc32)cc1	none (no result: STAT3 act)
Nc1ccc2nc(SCC(=O)c3ccccc3)sc2c1	AHR activator 49.1 (no result: STAT3 act)
Cc1cc2nc(-c3cccnc3SCC(=O)NC(C)C)[nH]c2cc1C	AHR activator 54
O=C(O)COc1ccccc1/C=N/NC(=O)c1cc(-c2ccc(Cl)cc2)nc2ccccc12	AHR activator 64 (no result: STAT3 act)
COC(=O)c1ccccc1NC(=O)C1CC(c2ccccc2O)=NO1 (stereo not drawn)	none
O=c1cc(-c2ccccc2)nc2cc(-c3ccc(F)cc3)[nH]n12	AHR activator 52 (no result: STAT3 act)
O=C(NNc1c2ccccc2nc2ccccc12)c1ccc(O)cc1O	none
CC1CCN(C(=O)COC(=O)c2cccc(S(=O)(=O)N3CCOCC3)c2)CC1	none (no result: AHR activator, STAT3 act)
S=C(Nc1cccc(Br)c1)c1ccccc1	AHR activator 79
Cc1ccc(S(=O)(=O)/N=C2\C=C(NS(=O)(=O)c3ccccc3)C(=O)c3ccccc32)c(C)c1	none (no result: AHR activator, STAT3 act)
O=C(COc1cccc(Cl)c1)N/N=C\c1cc2ccccc2nc1Cl	none
CCN(CC)c1ccc(/C=N/NC(=S)NCc2ccc(OC)cc2)cc1	AHR activator 48.6
O=C(Nc1ccc(F)cc1)Nc1ccc2c(c1)OCO2	AHR activator 67.3 (no result: STAT3 act)
COc1nc(NC2OC(CO)C(O)C(O)C2O)c(N)c(=O)[nH]1 (stereo not drawn)	none (no result: AHR activator, STAT3 act)
CC(C)c1ccc(C2NC(=S)NC3=C2C(=O)CCC3)cc1 (stereo not drawn)	ABCB6 inh MLPCN 69.0
C/C(=N/NS(=O)(=O)c1ccccc1)c1ccc(Cl)cc1	AHR activator 53.2

Assay outcomes (PubChem BioAssay)
